Data set [1] relates to Canis familiaris. Kind of data set: Decrease in systemic arterial blood pressure in dog at >5 ng/kg, iv measured for 2 to 20 mins after drug dosage. Type of data set: functional, organism-based. The following applies: Canis lupus familiaris; Artery.
The target in data set [2] is Substance-P receptor (Cavia porcellus) (UniProt P30547). Kind of data set: Agonist activity at NK1 receptor in guinea pig ileum assessed as increase in muscle tone. Type of data set: tissue-based. In outline:
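Guinea pig ileum segment suspended in a 3-ml bath of oxygenated Tyrode's solution at 38°, with contractile response recorded.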

Data set [3] concerns the target Substance-P receptor (Rattus norvegicus) (UniProt P14600). Kind of data set: Antagonist activity at NK1 receptor in Sprague-Dawley rat pituitary gland assessed as inhibition of LH release by radioimmunoassay in presence of LH-RH. Summed up: (§1)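 Anterior pituitaries from 20-day-old female Sprague-Dawley rats, two per 1 ml lactated Ringer's, incubated 6 hr at 37° with shaking. Medium was replaced hourly and assayed by RIA for LH, FSH, GH, PRL and TSH. Peptide was added after two preincubation periods (I3–I6), with LH-RH at I5 and I6. Agonism was read from I3/I4 release and antagonism from I5/I6. Values are in ng of NIH reference standards.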

Data set [4] has the same target. Kind of data set: Antagonist activity at NK1 receptor in Sprague-Dawley rat pituitary gland assessed as inhibition of FSH release by radioimmunoassay in presence of LH-RH. Summed up: as §1
The subject of data set [5] is Pituitary gland. Kind of data set: Effect on growth hormone release in Sprague-Dawley rat pituitary gland at 100 ug/ml by radioimmunoassay. Type of data set: functional, tissue-based. In outline:
as §1

The test system of data set [6] is Pituitary gland. Kind of data set: Effect on prolactin release in Sprague-Dawley rat pituitary gland at 100 ug/ml by radioimmunoassay. The data set is classed as functional, tissue-based. In outline: as §1
For data set [7], the system named is Pituitary gland. Kind of data set: Effect on thyrotropin hormone release in Sprague-Dawley rat pituitary gland at 100 ug/ml by radioimmunoassay. Type of data set: functional, tissue-based. In outline: as §1
Data set [8] can be described thus: Retardation factor of the compound using EtOAc-Pyr-HOAc-H2O at ratio of 5:5:1:3 as solvent system by thin layer chromatography. Type of data set: physicochemical.
Data set [9] in a line: Retardation factor of the compound using CHCl3-MeOH-concentrated NH4OH at ratio of 60:45:20 as solvent system by thin layer chromatography. The data set is classed as physicochemical.
A short description of data set [10]: Retardation factor of the compound using EtOH-H2O at ratio of 7:3 as solvent system by thin layer chromatography. The data set is classed as physicochemical.
A short description of data set [11]: Retardation factor of the compound using n-BuOH-HOAc-EtOAc-H2O at ratio of 1:1:1:1 as solvent system by thin layer chromatography. The data set is classed as physicochemical.
A short description of data set [12]: Retardation factor of the compound using n-PrOH-1N HOAc at ratio of 2:1 as solvent system by thin layer chromatography. Type of data set: physicochemical.
For data set [13], the system named is Canis familiaris. Kind of data set: Decrease in systemic arterial blood pressure in dog at 10 ng/kg, iv measured for 2 to 20 mins after drug dosage (reference value: 140 mmHg). The data set is classed as functional, Canis lupus familiaris, Artery.
The target of data set [14] is Substance-P receptor (Rattus norvegicus) (UniProt P14600). Kind of data set: Agonist activity at NK1 receptor in Sprague-Dawley rat pituitary gland assessed as change in LH release at 1000 ng/ml by radioimmunoassay (reference value: -11 +/- 27 ng/ml).
Chain of Substance-P receptor (Rattus norvegicus) (P14600 whole entry): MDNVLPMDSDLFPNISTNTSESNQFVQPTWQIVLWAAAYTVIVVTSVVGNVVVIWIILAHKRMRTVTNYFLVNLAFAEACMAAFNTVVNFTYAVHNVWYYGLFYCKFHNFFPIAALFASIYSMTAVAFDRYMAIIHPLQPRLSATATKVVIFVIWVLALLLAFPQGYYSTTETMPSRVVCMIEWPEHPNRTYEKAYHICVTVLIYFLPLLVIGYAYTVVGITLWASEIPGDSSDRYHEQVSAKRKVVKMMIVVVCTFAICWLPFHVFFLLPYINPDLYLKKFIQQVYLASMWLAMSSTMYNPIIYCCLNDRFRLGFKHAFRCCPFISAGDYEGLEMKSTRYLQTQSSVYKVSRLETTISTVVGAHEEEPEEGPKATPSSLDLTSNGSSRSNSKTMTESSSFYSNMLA
The target is the same in data set [15]. Kind of data set: Agonist activity at NK1 receptor in Sprague-Dawley rat pituitary gland assessed as change in LH release at 10000 ng/ml by radioimmunoassay (reference value: -11 +/- 27 ng/ml).
Data set [16] shares this target. Kind of data set: Agonist activity at NK1 receptor in Sprague-Dawley rat pituitary gland assessed as change in LH release at 100000 ng/ml by radioimmunoassay (reference value: -11 +/- 27 ng/ml).
Data set [17] has the same target. Kind of data set: Agonist activity at NK1 receptor in Sprague-Dawley rat pituitary gland assessed as change in FSH release at 1000 ng/ml by radioimmunoassay (reference value: 613 +/- 203 ng/ml).
The target is the same in data set [18]. Kind of data set: Agonist activity at NK1 receptor in Sprague-Dawley rat pituitary gland assessed as change in FSH release at 10000 ng/ml by radioimmunoassay (reference value: 613 +/- 203 ng/ml).
Data set [19] has the same target. Kind of data set: Agonist activity at NK1 receptor in Sprague-Dawley rat pituitary gland assessed as change in FSH release at 100000 ng/ml by radioimmunoassay (reference value: 613 +/- 203 ng/ml).

Active and inactive are the calls of the source. No cut-off for these calls is given here.

Chain of Substance-P receptor (Cavia porcellus) (P30547 whole entry): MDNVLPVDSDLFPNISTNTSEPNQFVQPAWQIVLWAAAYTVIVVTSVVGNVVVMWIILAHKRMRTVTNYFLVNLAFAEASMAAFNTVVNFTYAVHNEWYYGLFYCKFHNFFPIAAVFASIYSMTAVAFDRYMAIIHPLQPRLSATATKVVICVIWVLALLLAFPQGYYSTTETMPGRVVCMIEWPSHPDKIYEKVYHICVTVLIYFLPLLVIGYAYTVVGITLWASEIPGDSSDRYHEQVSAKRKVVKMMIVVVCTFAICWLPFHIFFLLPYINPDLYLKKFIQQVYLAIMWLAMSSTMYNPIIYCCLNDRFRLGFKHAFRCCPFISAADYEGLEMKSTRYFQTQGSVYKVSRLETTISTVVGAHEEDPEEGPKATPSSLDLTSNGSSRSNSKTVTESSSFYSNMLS

For `CSCC[C@H](NC(=O)[C@H](CC(C)C)NC(=O)CNC(=O)[C@H](Cc1ccc(O)cc1)NC(=O)[C@H](Cc1ccccc1)NC(=O)[C@H](CCC(N)=O)NC(=O)[C@H](CCC(N)=O)NC(=O)[C@@H]1CCCN1C(=O)[C@H](CCCCN)NC(=O)[C@@H]1CCCN1C(=O)[C@@H](N)CCCNC(=N)N)C(N)=O`, the inhibition entry in data set [1] is “Active”. For the same molecule, in data set [2], the result was Active. The inhibition result in data set [3] and in data set [4] was “inactive” each time. The outcome in data set [5], in data set [6] and in data set [7] was inactive. Also, the Rf in [8] came out at 0.9; in [9] it was 0.13; in data set [10], 0; in [11], 0.09; in data set [12], 0.05. Also, the Activity in data set [13] is 110 mmHg; in data set [14], -13 ng/mL; in [15], 11 ng/mL; in [16], 68 ng/mL; in data set [17] it was 666 ng/mL; in data set [18], 586 ng/mL. Besides, the Activity in [19] amounted to 1330 ng/mL.

Values taken from ChEMBL document CHEMBL3272072 (J Med Chem, 1976).
